Experiment [1] addresses W60dA human recombinant thrombin (Homo sapiens, UniProt P00734, W413A). As to the kind of experiment: HPLC-based kinetic assay of FXIII. It is filed as biochemical. The settings on record: W60dA thrombin relative to WT thrombin.
For experiment [2], the target named is T1, W215A human recombinant thrombin (Homo sapiens, UniProt P00734, W590A). As to the kind of experiment: HPLC-based kinetic assay of FXIII. It is filed as biochemical. The settings on record: W215A thrombin relative to WT thrombin.
Experiment [3] deals with T2, L99A human recombinant thrombin (Homo sapiens, UniProt P00734, L459A). The settings on record: ref [37], cited from earlier work.
In experiment [4] the target is T3, E217A human recombinant thrombin (Homo sapiens, UniProt P00734, E592A). To be noted: E217A thrombin relative to WT thrombin; ref [37]; cited from earlier work.
Experiment [5] concerns the target Y60aA human recombinant thrombin (Homo sapiens, UniProt P00734, Y410A). Nature of the experiment: HPLC-based kinetic assay of FXIII. It is filed as biochemical. The settings on record: Y60aA thrombin relative to WT thrombin.
Experiment [6] addresses T1, W215A human recombinant thrombin. To be noted: W215A thrombin relative to WT thrombin; ref [37]; cited from earlier work.
Experiment [7] addresses T3, E217A human recombinant thrombin. As to the kind of experiment: HPLC-based kinetic assay of FXIII. It is filed as biochemical. To be noted: E217A thrombin relative to WT thrombin. The method, boiled down: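 Recombinant human E217A thrombin (over 90% active by hirudin titration) at 33.6 or 78.4 nM depending on peptide, acting on acetylated/amidated FXIII (28–41) segment peptides at 100–3000 μM. Conditions: 50 mM H3PO4, 100 mM NaCl, 0.1% PEG, pH 7.4, 25 °C. Timed aliquots quenched in 12.5% H3PO4. FXIII (28–37) product measured by RP-HPLC against a calibration curve.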

The target in experiment [8] is T2, L99A human recombinant thrombin. Nature of the experiment: HPLC-based kinetic assay of FXIII. It is filed as biochemical. To be noted: L99A thrombin relative to WT thrombin.

Read-outs that look alike come from different tables or passages of the source.

Turning to “Ac-TVELQGPVPRGVNL-NH2 [FXIII (28–41) V34P AP]”, the decrease in kcat stood at 1.3 fold in experiment [1] and 2 fold in experiment [2].
For the substance “Ac-TVELQGVVPRGVNL-NH2 [FXIII (28–41) V34 AP]”, the decrease in kcat is reported as 3 fold in experiment [3] (L99A thrombin relative to WT thrombin), 3 fold in experiment [1] and not above 2 fold in experiment [4]. For the same substance, the “Km and kcat (in words)” value in experiment [3] (L99A thrombin, relative to WT thrombin or across the V34X series) is recorded as “highest Km values of the IIa L99A series”. Also, the “increase in Km” value is 3–4 fold in experiment [4] and 2 fold in experiment [5]. In addition, the “decrease in kcat/Km” value in experiment [6] is reported as 4 fold.
“Ac-TVELQGFVPRGVNL-NH2 [FXIII (28–41) V34F AP]”: in experiment [1], the “Km (in words)” value is reported as “comparable to that of WT thrombin” and the decrease in kcat was 4 fold. Besides, the loss in kcat in experiment [7] amounted to 2 fold. In addition, the decrease in kcat in experiment [8] is listed as 2 fold. In experiment [2], the decrease in kcat is 3 fold and the “decrease in kcat/Km” value is on record as 3 fold.
Take “Ac-TVELQGLVPRGVNL-amide (Ac-TVELQGLVPRGVNL-NH2) [FXIII (28–41) V34L AP]”: in experiment [4], the decrease in kcat is not above 2 fold and the “increase in Km” value is recorded as 3–4 fold. Besides, the “increase in Km” value in experiment [5] amounted to 2 fold.

These data come from publication PMC3645320 (Biochimica et biophysica acta, 2011).
